Test results from ChEMBL document CHEMBL1155082, “Chemo-enzymatic synthesis of a series of 2,4-syn-functionalized (S)-glutamate analogues: new insight into the structure-activity relation of ionotropic glutamate receptor subtypes 5, 6, and 7” (J Med Chem, 2008).

What was measured:
[1] = Displacement of [3H]KA from KA receptor in rat synaptosomes; assay type: subcellular, Brain
[2] = molecular target: Glutamate NMDA receptor; assay: Displacement of [3H]CGP 39653 from NMDA receptor in rat synaptosomes; assay type: subcellular, Brain
[3] = Displacement of [3H]AMPA from AMPA receptor in rat synaptosomes; assay type: subcellular, Brain
[4] = molecular target: Glutamate receptor ionotropic, kainate 1 (Rattus norvegicus, UniProt P22756); assay: Displacement of [3H]SYM2081 from rat recombinant iGluR5
[5] = molecular target: Metabotropic glutamate receptor 1 (Rattus norvegicus, UniProt P23385); assay: Activity at rat mGluR1 expressed in HEK293 cells assessed as calcium mobilization by FLIPR; assay type: functional, cell-based
Metabotropic glutamate receptor 1, sequence (P23385 whole entry): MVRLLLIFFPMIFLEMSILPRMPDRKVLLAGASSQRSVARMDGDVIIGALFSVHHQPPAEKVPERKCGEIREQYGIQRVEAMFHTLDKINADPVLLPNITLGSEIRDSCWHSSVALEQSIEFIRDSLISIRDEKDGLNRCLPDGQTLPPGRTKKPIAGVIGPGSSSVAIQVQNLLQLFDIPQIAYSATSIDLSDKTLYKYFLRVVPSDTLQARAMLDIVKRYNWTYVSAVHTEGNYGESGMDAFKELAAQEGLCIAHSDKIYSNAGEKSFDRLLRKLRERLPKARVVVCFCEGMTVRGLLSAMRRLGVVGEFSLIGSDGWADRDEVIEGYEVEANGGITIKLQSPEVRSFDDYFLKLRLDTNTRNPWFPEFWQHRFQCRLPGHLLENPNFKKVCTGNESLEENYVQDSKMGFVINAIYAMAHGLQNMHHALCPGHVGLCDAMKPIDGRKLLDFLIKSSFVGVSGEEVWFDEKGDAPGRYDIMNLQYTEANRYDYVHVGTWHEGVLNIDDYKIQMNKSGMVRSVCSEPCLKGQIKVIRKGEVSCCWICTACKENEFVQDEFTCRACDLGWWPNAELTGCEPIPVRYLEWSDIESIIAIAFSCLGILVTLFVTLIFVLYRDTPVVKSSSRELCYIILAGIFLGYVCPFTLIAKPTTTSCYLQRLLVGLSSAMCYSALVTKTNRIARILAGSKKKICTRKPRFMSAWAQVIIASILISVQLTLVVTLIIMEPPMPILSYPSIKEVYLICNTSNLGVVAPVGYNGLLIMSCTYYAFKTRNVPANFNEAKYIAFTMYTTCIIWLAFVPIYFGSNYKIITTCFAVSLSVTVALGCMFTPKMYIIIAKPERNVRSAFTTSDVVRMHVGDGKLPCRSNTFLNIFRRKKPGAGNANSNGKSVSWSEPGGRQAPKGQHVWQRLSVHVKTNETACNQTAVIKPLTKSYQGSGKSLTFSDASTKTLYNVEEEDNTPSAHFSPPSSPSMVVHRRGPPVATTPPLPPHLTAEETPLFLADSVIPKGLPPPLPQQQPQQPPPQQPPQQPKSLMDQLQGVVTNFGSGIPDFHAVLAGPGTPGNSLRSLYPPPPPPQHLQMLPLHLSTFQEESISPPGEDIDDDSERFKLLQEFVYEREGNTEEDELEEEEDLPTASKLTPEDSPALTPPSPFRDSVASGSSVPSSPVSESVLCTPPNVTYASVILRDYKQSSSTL
Procedure, shortened: (§1)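 Rat receptor cDNA transiently transfected into HEK293 (Lipofectamine Plus), seeded 24 h later, assayed next day. Cells loaded with 3 µM Fluo-4/0.01% pluronic in HEPES-buffered HBSS pH 7.4 with BSA and 2.5 mM probenecid, 1 h, 37 °C. Glutamate at EC80 or EC10 added with compound. FLIPR read over 3 min at room temperature. Maximum fluorescence change fitted by Hill equation.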

[6] = molecular target: Metabotropic glutamate receptor 3 (Rattus norvegicus, UniProt P31422); assay: Displacement of [3H][…] from rat mGluR3 expressed in CHO cells by SPA; assay type: cell-based
Metabotropic glutamate receptor 3, sequence (P31422 whole entry): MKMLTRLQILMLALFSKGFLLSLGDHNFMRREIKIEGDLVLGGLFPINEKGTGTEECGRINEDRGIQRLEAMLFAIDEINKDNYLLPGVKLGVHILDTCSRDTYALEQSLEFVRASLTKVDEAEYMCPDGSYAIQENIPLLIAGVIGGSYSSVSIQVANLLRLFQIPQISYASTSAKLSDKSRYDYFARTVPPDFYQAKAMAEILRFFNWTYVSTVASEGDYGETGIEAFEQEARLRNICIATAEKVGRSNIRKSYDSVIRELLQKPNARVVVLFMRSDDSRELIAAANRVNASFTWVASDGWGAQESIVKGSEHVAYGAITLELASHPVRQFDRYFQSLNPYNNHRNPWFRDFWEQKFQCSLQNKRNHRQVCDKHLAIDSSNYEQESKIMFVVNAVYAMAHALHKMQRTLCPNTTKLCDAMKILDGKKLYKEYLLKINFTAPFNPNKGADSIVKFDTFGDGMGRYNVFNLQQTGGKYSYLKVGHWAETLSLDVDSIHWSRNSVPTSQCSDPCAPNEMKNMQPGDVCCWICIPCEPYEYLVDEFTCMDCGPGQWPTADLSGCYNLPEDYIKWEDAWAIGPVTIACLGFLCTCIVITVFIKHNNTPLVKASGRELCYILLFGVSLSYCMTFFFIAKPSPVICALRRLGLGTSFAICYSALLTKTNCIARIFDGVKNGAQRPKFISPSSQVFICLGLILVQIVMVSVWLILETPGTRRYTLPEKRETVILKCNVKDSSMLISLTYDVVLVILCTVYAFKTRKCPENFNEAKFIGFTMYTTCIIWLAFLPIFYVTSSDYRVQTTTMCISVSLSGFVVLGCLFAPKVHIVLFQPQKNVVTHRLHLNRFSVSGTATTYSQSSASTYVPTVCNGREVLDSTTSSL
Procedure, shortened: (§2)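 Membranes from transiently transfected CHO cells harvested 48 h post-transfection, protein by Bradford, stored at -80 °C. SPA binding at 10 µg protein/well in 50 mM Tris-HCl pH 7.0 with 2 mM MgCl2, 2 nM [3H]LY341495 and WGA-SPA beads. Incubated 45 min on ice, then overnight at 4 °C. Nonspecific binding with 10 µM LY341495. Ki by Cheng-Prusoff.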

[7] = molecular target: T1, Metabotropic glutamate receptor 2 (Rattus norvegicus, UniProt P31421); assay: Activity at rat mGluR2 expressed in CHO cells assessed as calcium mobilization by FLIPR; assay type: functional, cell-based
Procedure, shortened: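 Rat mGluR2 cDNA co-transfected 8:2 with C. elegans GR Qi3 chimera cDNA into CHO cells (Lipofectamine Plus, 10 µg DNA/~7×10^6 cells). Fluo-4 loading for 1 h at 37 °C. Stimulation with EC80 or EC10 glutamate plus compound. FLIPR maximum fluorescence change over 3 min at room temperature, baseline-subtracted, fitted by Hill equation.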

[8] = molecular target: Metabotropic glutamate receptor 4 (Homo sapiens, UniProt Q14833); assay: Activity at mGluR4 assessed as calcium mobilization by FLIPR; assay type: functional
Metabotropic glutamate receptor 4, sequence (Q14833 whole entry): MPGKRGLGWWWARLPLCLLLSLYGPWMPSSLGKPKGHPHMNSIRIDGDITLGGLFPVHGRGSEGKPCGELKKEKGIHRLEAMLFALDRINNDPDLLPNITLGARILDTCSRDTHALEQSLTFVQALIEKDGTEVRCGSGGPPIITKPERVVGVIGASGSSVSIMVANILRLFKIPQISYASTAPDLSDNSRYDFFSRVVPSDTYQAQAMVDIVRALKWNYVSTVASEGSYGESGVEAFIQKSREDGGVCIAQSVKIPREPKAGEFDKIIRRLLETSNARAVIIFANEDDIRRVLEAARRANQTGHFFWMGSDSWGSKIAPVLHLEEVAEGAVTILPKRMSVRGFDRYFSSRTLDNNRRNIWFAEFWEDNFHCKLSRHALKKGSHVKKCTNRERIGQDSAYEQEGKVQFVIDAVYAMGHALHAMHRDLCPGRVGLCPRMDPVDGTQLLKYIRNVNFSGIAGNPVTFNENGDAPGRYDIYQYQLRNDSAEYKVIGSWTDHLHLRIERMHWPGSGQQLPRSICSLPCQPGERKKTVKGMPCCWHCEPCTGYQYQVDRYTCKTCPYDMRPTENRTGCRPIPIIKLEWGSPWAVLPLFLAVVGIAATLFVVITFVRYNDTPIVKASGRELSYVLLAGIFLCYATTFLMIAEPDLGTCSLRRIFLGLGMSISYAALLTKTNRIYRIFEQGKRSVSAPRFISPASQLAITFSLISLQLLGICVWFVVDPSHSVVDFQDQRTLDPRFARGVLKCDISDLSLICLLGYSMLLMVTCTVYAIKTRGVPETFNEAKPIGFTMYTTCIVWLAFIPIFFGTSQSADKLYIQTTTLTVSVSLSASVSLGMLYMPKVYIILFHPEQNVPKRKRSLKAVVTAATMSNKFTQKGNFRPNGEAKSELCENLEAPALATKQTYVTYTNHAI

[9] = molecular target: Glutamate receptor ionotropic, kainate 2 (Rattus norvegicus, UniProt P42260); assay: Displacement of [3H]SYM2081 from rat recombinant iGluR6
Glutamate receptor ionotropic, kainate 2, sequence (P42260 whole entry): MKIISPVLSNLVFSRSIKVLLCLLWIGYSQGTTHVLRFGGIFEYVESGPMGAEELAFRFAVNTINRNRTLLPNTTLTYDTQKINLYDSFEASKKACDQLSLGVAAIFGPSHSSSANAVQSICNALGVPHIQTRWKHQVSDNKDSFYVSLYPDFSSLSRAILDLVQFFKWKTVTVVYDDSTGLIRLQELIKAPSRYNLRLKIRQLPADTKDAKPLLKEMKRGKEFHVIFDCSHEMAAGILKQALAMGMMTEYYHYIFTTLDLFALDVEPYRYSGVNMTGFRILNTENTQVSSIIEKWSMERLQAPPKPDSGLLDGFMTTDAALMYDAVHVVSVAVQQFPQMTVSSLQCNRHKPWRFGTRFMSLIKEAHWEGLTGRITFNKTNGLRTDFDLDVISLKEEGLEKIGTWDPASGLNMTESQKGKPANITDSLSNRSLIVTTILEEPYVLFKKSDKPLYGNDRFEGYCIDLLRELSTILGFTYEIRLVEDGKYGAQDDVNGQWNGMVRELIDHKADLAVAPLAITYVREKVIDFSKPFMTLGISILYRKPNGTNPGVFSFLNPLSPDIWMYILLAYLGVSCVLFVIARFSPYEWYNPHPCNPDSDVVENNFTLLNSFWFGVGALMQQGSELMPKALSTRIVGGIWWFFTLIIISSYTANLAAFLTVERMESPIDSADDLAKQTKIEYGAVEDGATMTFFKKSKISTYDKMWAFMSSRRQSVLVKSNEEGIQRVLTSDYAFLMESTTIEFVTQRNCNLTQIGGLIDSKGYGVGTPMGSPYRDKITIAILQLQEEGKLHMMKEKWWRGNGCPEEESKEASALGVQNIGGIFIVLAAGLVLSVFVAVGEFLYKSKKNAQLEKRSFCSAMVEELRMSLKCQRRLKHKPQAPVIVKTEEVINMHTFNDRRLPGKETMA

[10] = molecular target: Metabotropic glutamate receptor 5 (Rattus norvegicus, UniProt P31424); assay: Activity at rat mGluR5 expressed in HEK293 cells assessed as calcium mobilization by FLIPR; assay type: functional, cell-based; procedure, shortened: as §1
Metabotropic glutamate receptor 5, sequence (P31424 whole entry): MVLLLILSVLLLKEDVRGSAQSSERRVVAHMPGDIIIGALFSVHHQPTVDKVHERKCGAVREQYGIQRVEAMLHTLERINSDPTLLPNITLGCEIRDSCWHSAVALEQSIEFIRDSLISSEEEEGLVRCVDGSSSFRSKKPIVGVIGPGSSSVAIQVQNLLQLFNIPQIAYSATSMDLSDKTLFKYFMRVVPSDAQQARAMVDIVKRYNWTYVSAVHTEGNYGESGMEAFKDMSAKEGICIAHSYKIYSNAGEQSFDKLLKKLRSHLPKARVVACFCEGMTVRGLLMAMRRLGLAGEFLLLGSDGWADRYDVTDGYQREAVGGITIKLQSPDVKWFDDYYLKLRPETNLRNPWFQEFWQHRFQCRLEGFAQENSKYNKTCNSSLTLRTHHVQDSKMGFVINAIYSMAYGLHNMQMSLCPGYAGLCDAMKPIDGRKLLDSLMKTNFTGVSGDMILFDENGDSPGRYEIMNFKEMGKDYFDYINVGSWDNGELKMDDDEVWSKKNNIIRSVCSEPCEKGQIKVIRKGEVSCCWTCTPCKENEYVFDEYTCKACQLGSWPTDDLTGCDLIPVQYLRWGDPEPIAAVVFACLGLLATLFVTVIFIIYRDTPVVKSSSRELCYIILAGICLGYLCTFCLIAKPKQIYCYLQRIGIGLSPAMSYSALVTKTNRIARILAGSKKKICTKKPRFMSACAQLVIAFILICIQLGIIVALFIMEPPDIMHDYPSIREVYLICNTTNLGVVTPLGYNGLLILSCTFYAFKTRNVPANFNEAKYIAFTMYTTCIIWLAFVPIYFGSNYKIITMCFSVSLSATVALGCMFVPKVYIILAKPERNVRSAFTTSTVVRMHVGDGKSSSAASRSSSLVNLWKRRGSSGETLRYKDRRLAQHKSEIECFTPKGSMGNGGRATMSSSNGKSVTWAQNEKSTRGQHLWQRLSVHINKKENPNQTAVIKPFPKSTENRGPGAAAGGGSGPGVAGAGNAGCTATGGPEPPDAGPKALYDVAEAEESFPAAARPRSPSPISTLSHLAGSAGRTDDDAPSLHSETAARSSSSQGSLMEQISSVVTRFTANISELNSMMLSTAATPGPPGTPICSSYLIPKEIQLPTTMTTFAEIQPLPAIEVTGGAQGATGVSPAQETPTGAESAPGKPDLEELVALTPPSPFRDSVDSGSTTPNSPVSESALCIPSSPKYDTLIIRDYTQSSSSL

[11] = molecular target: T1, Metabotropic glutamate receptor 2; assay: Displacement of [3H][…] from rat mGluR2 expressed in CHO cells by SPA; assay type: cell-based; procedure, shortened: as §2
[12] = molecular target: T2, Glutamate receptor ionotropic, kainate 4 (Rattus norvegicus, UniProt Q01812); assay: Binding affinity to rat cloned KA1 receptor
T2 sequence (Q01812 whole entry): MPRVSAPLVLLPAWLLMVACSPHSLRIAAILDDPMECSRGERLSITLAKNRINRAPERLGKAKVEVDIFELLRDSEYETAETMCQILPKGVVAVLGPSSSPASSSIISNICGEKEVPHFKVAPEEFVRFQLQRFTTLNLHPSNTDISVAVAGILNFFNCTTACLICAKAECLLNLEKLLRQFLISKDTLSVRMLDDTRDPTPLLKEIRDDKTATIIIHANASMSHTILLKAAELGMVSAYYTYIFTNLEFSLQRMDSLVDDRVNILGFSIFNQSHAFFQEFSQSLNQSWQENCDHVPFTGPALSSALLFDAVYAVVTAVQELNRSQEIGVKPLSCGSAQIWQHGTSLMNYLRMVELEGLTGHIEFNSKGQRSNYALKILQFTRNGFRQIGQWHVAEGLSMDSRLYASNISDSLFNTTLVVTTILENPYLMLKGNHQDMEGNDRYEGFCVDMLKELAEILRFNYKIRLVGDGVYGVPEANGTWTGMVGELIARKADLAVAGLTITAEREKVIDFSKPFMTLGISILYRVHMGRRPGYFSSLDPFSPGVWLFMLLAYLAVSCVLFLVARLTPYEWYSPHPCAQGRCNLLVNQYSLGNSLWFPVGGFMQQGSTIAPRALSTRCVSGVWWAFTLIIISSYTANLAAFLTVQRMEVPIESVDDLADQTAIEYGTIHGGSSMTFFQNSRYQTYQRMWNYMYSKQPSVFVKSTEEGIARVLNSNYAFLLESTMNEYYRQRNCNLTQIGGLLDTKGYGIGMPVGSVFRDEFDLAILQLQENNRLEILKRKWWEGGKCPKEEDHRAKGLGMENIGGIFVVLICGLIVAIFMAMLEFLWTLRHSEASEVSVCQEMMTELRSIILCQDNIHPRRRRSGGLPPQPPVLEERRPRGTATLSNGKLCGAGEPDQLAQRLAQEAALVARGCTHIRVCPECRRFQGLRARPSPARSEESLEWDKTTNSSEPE

[13] = tested on: Escherichia coli; assay: Activity at Escherichia coli JM103 aspartate aminotransferase relative to alpha-ketoglutarate
Procedure, shortened: (§3)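 E. coli AAT purified from overexpressing JM103 carrying pUC119-aspC. Run at 25 °C in 0.1 M potassium phosphate pH 7.6 with 40 mM Asp, 0.2 mM NADH, 0.1-10 mM ketoacid substrate, 0.05 UI AAT and 2 UI malic dehydrogenase coupling. Rates taken from linear OD decay at 340 nm. Kinetic parameters and standard errors from Hanes-Woolf plot by least squares.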

[14] = tested on: Escherichia coli; assay: Activity at Escherichia coli JM103 aspartate aminotransferase; procedure, shortened: as §3

IC50 [1] [µM]	pIC50 [1]	Ki [2] [µM]	IC50 [3] [µM]	Ki ([4]; read-out: Ki) [µM]	Ki ([9]; read-out: Ki) [µM]	SMILES	also measured
39	4.41	> 100	> 100			N[C@@H](C[C@@H](CC(=O)O)C(=O)O)C(=O)O	
12	4.93	26	> 100			N[C@@H](C[C@@H](COCc1ccccc1)C(=O)O)C(=O)O	
7.9	5.1	> 100	31	0.0428	6.67	COC(=O)CC[C@H](C[C@H](N)C(=O)O)C(=O)O	EC50 [5]: > 100 µM; Ki [6]: > 1000 µM; EC50 [7]: > 100 µM; Ki ([4]; read-out: pKi (converted)): 0.0417 µM; EC50 [8]: > 100 µM; pIC50 [3]: 4.51; Ki ([9]; read-out: pKi (converted)): 6.17 µM; EC50 [10]: > 100 µM; Ki [11]: > 1000 µM
16	4.8	> 100	25	0.00745	9.66	NC(=O)CC[C@H](C[C@H](N)C(=O)O)C(=O)O	EC50 [5]: > 100 µM; Ki [6]: > 1000 µM; EC50 [7]: > 100 µM; EC50 [8]: > 100 µM; pIC50 [3]: 4.6; EC50 [10]: > 100 µM; Ki [11]: > 1000 µM
						C=C(C)[C@H]1CN[C@H](C(=O)O)[C@H]1CC(=O)O [KAINIC ACID]	Ki [12]: 0.0047 µM
						O=C(O)CC(CC(=O)C(=O)O)C(=O)O (racemic)	kcat [13]: 1.1%; Km [14]: 30100 µM
						O=C(O)C(=O)CC(COCc1ccccc1)C(=O)O (racemic)	kcat [13]: 11%; Km [14]: 90 µM
						O=C(O)C(=O)CC(CO)C(=O)O (racemic)	kcat [13]: 1.6%; Km [14]: 4700 µM
						COC(=O)CCC(CC(=O)C(=O)O)C(=O)O (racemic)	kcat [13]: 33.6%; Km [14]: 610 µM
> 100		52	> 100			N[C@@H](C[C@@H](CCC(=O)O)C(=O)O)C(=O)O	
0.24	6.62	15	44			N[C@@H](C[C@@H](CO)C(=O)O)C(=O)O	pIC50 [3]: 4.35
						COC(=O)CC(CC(=O)C(=O)O)C(=O)O (racemic)	kcat [13]: 41%; Km [14]: 1800 µM
> 100		72	> 100	0.138	> 100	N[C@@H](C[C@@H](CCC(=O)NCc1ccccc1)C(=O)O)C(=O)O	
41	4.39	> 100	74	0.641	10.6	CCNC(=O)CC[C@H](C[C@H](N)C(=O)O)C(=O)O	EC50 [5]: > 100 µM; Ki [6]: > 1000 µM; EC50 [7]: > 100 µM; EC50 [8]: > 100 µM; pIC50 [3]: 4.13; Ki ([9]; read-out: pKi (converted)): 10.2 µM; EC50 [10]: > 100 µM; Ki [11]: > 1000 µM
29	4.54	> 100	32	0.00381	0.123	CNC(=O)CC[C@H](C[C@H](N)C(=O)O)C(=O)O	EC50 [5]: > 100 µM; Ki [6]: > 1000 µM; EC50 [7]: > 100 µM; EC50 [8]: > 100 µM; pIC50 [3]: 4.51; Ki ([9]; read-out: pKi (converted)): 0.12 µM; EC50 [10]: > 100 µM; Ki [11]: > 1000 µM

SMILES	IC50 [1] [µM]	pIC50 [1]	Ki [2] [µM]	IC50 [3] [µM]	Ki ([4]; read-out: Ki) [µM]	Ki ([9]; read-out: Ki) [µM]	also measured
N[C@@H](Cn1oc(=O)[nH]c1=O)C(=O)O [QUISQUALATE]					0.171		
C/C(=C\C=C\[C@@H](C)C(=O)O)[C@H]1CN[C@H](C(=O)O)[C@H]1CC(=O)O [DOMORIC ACID]					0.00111	0.00604	Ki [12]: 0.04 µM; Ki ([4]; read-out: pKi (converted)): 0.00107 µM; Ki ([9]; read-out: pKi (converted)): 0.00575 µM
C[C@H](C[C@H](N)C(=O)O)C(=O)O [2S,4R-4-METHYLGLUTAMATE]						0.017	
